RGS4 act – RGS4 potentiators or activators, primary screen, cell-based, HEK293 M3R inducible RGS4, calcium flux; carbachol calcium flux Fluo4; stronger effect = lower value; B-score at 10 µM; hit rate 0.92% among 310,000; AID 463111, 2010;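 active = B-score of the integrated calcium signal more than 4 SD below the library mean, with starting fluorescence not abnormally high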;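 note: negative B-score means reduced calcium response which marks RGS4 activation or potentiation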
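Assay system: HEK293 FlpIn-TREx cells, stable M3R, doxycycline-inducible RGS4 / Probe or stimulus: carbachol, ECmax concentration / Times: overnight RGS4 induction, 30 min dye load 37 °C, 20 min compound RT / Signal: kinetic calcium fluorescence imaging with Fluo4-AM dye, 2 µM / Measure: Agonist-evoked peak-minus-minimum fluorescence over baseline, integrated ratio, B score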
MrgX1 ag – agonists of human MrgX1 receptor, primary screen, HEK293 cells, Fluo-4 calcium flux; B-score at 10 µM; Fluo-4 calcium fluorescence, agonist mode; stronger effect = higher value; AID 588627, 2011; Mas-related G-protein coupled receptor member X1 (Homo sapiens), Q96LB2; hit rate 0.44% among 310,000;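 active = calcium response B-score plate-corrected fluorescence ratio at least 3 library SD, with starting fluorescence B-score inside 5 SD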
Target sequence (Q96LB2 whole entry, looked up): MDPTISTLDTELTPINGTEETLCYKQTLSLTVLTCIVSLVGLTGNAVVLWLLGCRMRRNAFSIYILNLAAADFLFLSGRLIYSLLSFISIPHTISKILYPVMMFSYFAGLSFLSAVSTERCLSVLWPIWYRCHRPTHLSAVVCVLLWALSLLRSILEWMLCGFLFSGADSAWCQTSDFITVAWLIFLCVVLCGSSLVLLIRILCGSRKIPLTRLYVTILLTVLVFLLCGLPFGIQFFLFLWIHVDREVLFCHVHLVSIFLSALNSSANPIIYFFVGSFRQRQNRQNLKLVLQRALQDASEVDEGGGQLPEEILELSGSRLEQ
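Assay system: stable human MrgX1 HEK293 cell line. Quantity: 15,000 cells per well. Schedule: cells plated overnight, dye loaded 0.5 h 37 °C, 0.5 h room temperature. Detection: Fluo-4 NW calcium-flux fluorescence, kinetic read. Read-out basis: peak-minus-minimum fluorescence over baseline, converted to B scores. Control set: positive and negative control wells on each plate.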
MrgX1 antag – antagonists of human MrgX1 receptor, primary screen, HEK293 cells, Fluo-4 calcium flux | Mas-related G-protein coupled receptor member X1 (Homo sapiens), Q96LB2 | BAM8-22 antagonism; stronger effect = lower value | B-score at 10 µM | hit rate 1.3% among 310,000;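 active = calcium-response B-score plate-corrected more than 3 library SD below zero, starting fluorescence within 5 deviations, no agonist response on first addition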;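 note: peak minus trough fluorescence over baseline after final BAM8-22 challenge near maximal dose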
MrgX1 allo act – positive allosteric modulators of MrgX1, primary screen, HEK293 cells, Fluo-4 calcium flux. Mas-related G-protein coupled receptor member X1 (Homo sapiens), Q96LB2. FDSS; stronger effect = higher value. B-score at 10 µM. hit rate 0.63% among 310,000. AID 588675, 2011;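 active = plate-corrected calcium response at least 3 library SD above typical, normal starting fluorescence, not activating the receptor alone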;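 note: compound read alongside a low EC10 to EC30 dose of BAM8-22 agonist; peak minus trough fluorescence over baseline measured at the second addition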
RGS4 inh – RGS4 inhibitors, primary screen, cell-based, HEK293 M3R inducible RGS4, calcium flux; Regulator of G-protein signaling 4 (Homo sapiens), P49798; Fluo-4 calcium flux; stronger effect = higher value; triggered by carbachol at its EC20; B-score at 10 µM; hit rate 0.45% among 310,000; AID 463165, 2010;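 active = B-score, a plate-corrected calcium signal, over three deviations above library mean, with baseline fluorescence within five deviations of library mean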;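 note: RGS4 expression induced by doxycycline in cells with stable M3 receptor; B-score is computed from the integrated fluorescence ratio over baseline after carbachol; higher B-score means a larger calcium signal and so more RGS4 inhibition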
Target sequence (P49798 whole entry, looked up): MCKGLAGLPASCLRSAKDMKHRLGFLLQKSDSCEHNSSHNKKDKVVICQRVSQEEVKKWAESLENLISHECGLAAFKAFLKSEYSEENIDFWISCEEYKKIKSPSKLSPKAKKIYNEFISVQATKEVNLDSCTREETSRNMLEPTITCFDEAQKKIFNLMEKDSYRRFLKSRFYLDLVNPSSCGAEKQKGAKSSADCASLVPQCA
Hits are given with their value; - = inactive; . = no result shown. Most compounds without a hit are left out; they make up all but 3.5% or so of the library.

SMILES | RGS4 act | MrgX1 ag | MrgX1 antag | MrgX1 allo act | RGS4 inh
CCOC(=O)c1c(-c2cccc([N+](=O)[O-])c2)csc1NC(=O)C1CC1 | -7.7 | - | - | - | -
Cc1ccc(C(=O)NNC(=S)NC(=O)c2ccccc2)cc1 | - | 139 | - | - | -
COc1ccc(NC(=O)CNC(=O)Cc2ccccc2)cc1 | - | - | - | - | -
Oc1cccc(C(Nc2nccs2)c2ccc3cccnc3c2O)c1 (centres undefined) | -7 | - | - | - | -
COc1cc(NC(=O)c2cc3ccccc3cc2O)c(OC)cc1Cl | - | - | - | - | -
O=C(OCc1nnc(-c2ccccc2)o1)c1cccc(-n2cnnn2)c1 | - | - | - | - | -
CCSc1nc(C)nc2sc(C)c(C)c12 | - | - | - | - | -
COc1ccccc1Cn1c(=O)c2ccccc2n2c(SCC(=O)N3CCCCC3)nnc12 | - | - | - | - | -
O=C(Nc1cccc(NC(=O)c2nccc3ccccc23)c1)c1ccco1 | . | - | - | - | .
CCOc1ccc(C)cc1S(=O)(=O)n1cnc2ccccc21 | - | - | - | - | -
O=C(Nc1cccc(F)c1)/C(=C\c1cccnc1)NC(=O)c1cccs1 | - | - | -5.5 | - | -
CCCCN(CCCC)CCCN1CC(=O)N2[C@@H](Cc3c([nH]c4ccccc34)C2(C)C)C1=O | -8.44 | - | - | - | -
O=C(NC(=S)NNC(=O)c1cccs1)c1ccco1 | - | 28 | - | - | -
O=[N+]([O-])c1ccc(N/N=C/c2ccc[nH]2)cc1 | . | 27 | - | - | .
COc1cc2c(cc1OC)CN(c1nc(-c3cccnc3)nc3ccccc13)CC2 | -7.5 | - | - | - | -
CCn1c(=O)c(C(=O)NNC(=O)c2ccccc2F)c(O)c2ccccc21 | -8.7 | 114 | - | - | -
CN(C)c1ccc2nc3c(=O)[nH]c(=O)nc-3n(CC(O)C(O)C(O)CO)c2c1 (centres undefined) | -7.9 | - | - | - | -
CCOC(=O)Nc1ccc2c(c1)N(C(=O)N1CCN(C)CC1)c1ccccc1S2 | -7.3 | - | - | - | -
COC(=O)c1ccc(N2CCc3ccccc32)c([N+](=O)[O-])c1 | - | - | - | 7.7 | -
O=C(c1ccncc1)N1N=C(c2ccc(Br)cc2)CC1c1ccccc1O (centres undefined) | - | - | - | - | -
O=C1N(c2ccc3c(c2)OCCO3)C(c2ccccc2)C1(F)F (centres undefined) | - | - | - | 6.9 | -
CCOc1ccccc1NC(=S)NC(=O)CCCOc1ccc(Cl)cc1Cl | -7.3 | - | - | - | -
COc1ccc(OC)c(/C=C2\Oc3cc(OCC(=O)N4CCC(C(=O)O)CC4)ccc3C2=O)c1 | - | 55 | - | - | -
C=CCOc1ccc(/C=C/C(=O)OCC(=O)N2CCCc3ccccc32)cc1 | - | - | -9.5 | - | -
Cc1cccc(CN2CCC(CNC(=O)Cn3ncc4c([nH]c5ccccc54)c3=O)CC2)c1 | - | - | - | - | -
SMILES | RGS4 act | MrgX1 ag | MrgX1 antag | MrgX1 allo act | RGS4 inh
Cc1nn(CC(=O)NCCc2ccco2)c(=O)c2nn(-c3ccccc3)c(C)c12 | - | - | - | - | -
O=S(Cc1cc(Sc2ccccc2)nc(-c2ccccc2)n1)c1ccccc1 (centres undefined) | - | - | - | 10 | -
Cc1cn([C@H]2C=C[C@@H](CO)O2)c(=O)[nH]c1=O | - | - | - | 9.4 | -
Cc1cc(C)n2nc3nc(N4CCCCC4)nc(-c4ccco4)c3c2n1 | - | - | -4.67 | - | -
Cc1ccc(-c2cc(C(=O)N3CCN(c4ncccn4)CC3)c3ccccc3n2)cc1 | - | - | - | - | -
COc1ccc(-c2c[n+]3c(n2-c2ccccc2)SCC3)cc1 | -8.5 | - | - | - | -
CCN(CC)c1ccc(/C=C(/C#N)C(=O)NCc2ccccc2)o1 | - | - | - | 7 | -
Cc1cc2cc(CCNC(=O)c3ccc(Br)o3)c(=O)[nH]c2cc1C | - | - | - | - | -
CC12CCC(C/C1=N\OC(=O)c1ccc(F)cc1)C2(C)C (centres undefined) | - | - | - | 8.4 | -
CCCc1ccc(OCc2ccc(C(=O)NN)o2)c(OC)c1 | - | - | -5.3 | - | -
COc1ccccc1NC(=O)CCCCCN1C(=O)c2cccc([N+](=O)[O-])c2C1=O | - | - | - | - | -
Cc1oc(-c2ccccc2Cl)nc1CN1CCCC1c1ccc(F)cc1 (centres undefined) | - | - | - | - | -
COC(=O)c1cc(C(=O)OC)cc(N2C(=O)CC(Sc3nc(C)cc(C)n3)C2=O)c1 (centres undefined) | - | - | - | - | -
O=CNc1ccc(S(=O)(=O)NCc2ccccc2)cc1 | - | - | - | - | -
CCc1noc(C)c1C(=O)N1CC(C)OC(C)C1 (centres undefined) | - | - | - | - | -
N#CCCN(Cc1ccccc1)C(=S)Nc1ccccc1 | - | - | - | - | -
COc1ccc2nc(NC(=O)C3=NN(c4ccccc4)C(=O)CC3)sc2c1 | - | - | -5.6 | - | -
COC(=O)c1cccc(-c2ccc(/C=N/N3C(=O)C4C5C=CC(C6CC56)C4C3=O)o2)c1 (centres undefined) | -9.9 | - | - | - | -
O=c1oc2ccccc2cc1-c1csc(NN=C2CCCCC2)n1 | -7.51 | - | - | - | -
[S-]c1nnc(-c2ccc(Br)cc2)n1-c1ccccc1.[Zn+2] | - | - | - | - | -
COc1ccc(Nc2nc(C)nc3c2oc2ccccc23)c(OC)c1 | - | - | - | - | -
Cc1ccccc1NC(=O)/C=C1\SC(=O)NC1=O | - | - | - | - | -
COn1c(-c2ccccc2)c(C=O)c2ccccc21 | - | - | - | 19 | -
CN(C)/C=C1\C(=O)N(c2ccc([N+](=O)[O-])cc2)N=C1c1ccccc1 | - | 50.4 | - | - | -
COc1ccc(N2CCN(C(CNC(=O)OCc3ccccc3)c3ccco3)CC2)cc1 (centres undefined) | - | - | - | - | -
COc1ccc(C(CC(=O)c2ccccc2)CC(=O)c2ccccc2)cc1OC | - | - | -6.66 | - | -

Screens as filed in PubChem.
